Results gathered from unrelated publications.
Lines come from different studies, so protocols differ.
Matrix: plasma
Route: oral

Structure (SMILES) | host | dose | bioavailability
Cc1c(C(=O)O)ccc2c3n(nc12)[C@@H]1[C@H](C3)N(CC2CC2)[C@@]2(C(=O)Nc3cc(Cl)ccc32)[C@H]1c1cccc(Cl)c1F | male rat | 2 mg/kg | 55%
Nc1ccc(/C=C/C(=O)NCc2cc3cc(-c4ccc(C(=O)N5CCC(F)(F)CC5)cc4)cc(-c4ccc(F)cc4)c3o2)cn1 | rat | 3 mg/kg | 19.6%
O=C(C=Cc1ccccc1)Nc1cc(-c2ccnc(N3CCC(O)CC3)c2)ccn1 | female Sprague-Dawley rat | 50 mg/kg | ~38.5%
CC(=O)CC(=O)C1CC(C)C(=O)C1=O (stereo not shown) | male Sprague-Dawley rat | 100 mg/kg | 100%
N#C[C@@]12C[C@@H]1[C@@H](n1cnc3c(N[C@@H](C4CCC4)C4CC4)nc(I)nc31)[C@H](O)[C@@H]2O | male Wistar rat | 1 mg/kg | 7.18%
CN1Cc2c(N)cccc2C(=O)N1C1CCC(=O)NC1=O (stereo not shown) | male Sprague-Dawley rat | 3 mg/kg | 82.5%
CC1(CN)CCN(c2cnc3c(Sc4ccncc4Cl)n[nH]c3n2)CC1 | male Sprague-Dawley rat | 10 mg/kg | 42.5%
CC(=Nc1ccc(N=Cc2cnccn2)cc1)N(C)C | male Sprague-Dawley rat | 200 mg/kg | 12%
CC(/C=C/C=C(\C)C(=O)O)=C\C=C\C=C(C)\C=C\C=C(/C)C(=O)O | female Wistar rat | 20 mg/kg | 55 to 66%
O=C1CC[C@H](N2Cc3cc(N4CCN(CC5CCN(c6ccc([C@@H]7c8ccc(O)cc8CC[C@@H]7c7ccccc7)cc6)CC5)CC4)ccc3C2=O)C(=O)N1 | female Sprague-Dawley rat | 20 mg/kg | 24.2%
